Assay results reported in PMC10325562 (Circulation, 2023).
Entries after “also recorded” stand apart in the source; their conditions may differ. Read-outs that look alike come from different tables or passages of the source.

Assays:
PCSK9 in human plasma = PCSK9 in human plasma (Homo sapiens, UniProt Q8NBP7); assay: In vitro titration of PCSK9 in human plasma; assay type: binding
Method in brief: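 Pooled EDTA-anticoagulated plasma (human, n=20 donors; or cynomolgus monkey) spiked with test compound at 0, 0.3, 1, 3, 5, 10, 50, 100, 500 and 1000 nM, from 0.1 mM DMSO stocks. Incubated 30 min at 25°C. Target engagement measured on 50 μL aliquots by affinity capture, enzymatic digestion and LC-MS/MS.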

Solubility = assay type: physicochemical
[1] = Standard genotoxicity/mutagenicity assessments
rats = assay: Safety pharmacology and 1-month repeat-dose toxicity studies, rats; assay type: in vivo; settings: safety pharmacology and 1-month repeat-dose toxicity
monkeys = assay: Safety pharmacology and 1-month repeat-dose toxicity studies, monkeys; assay type: in vivo; settings: safety pharmacology and 1-month repeat-dose toxicity
[2] = Oral bioavailability in cynomolgus monkeys with permeation enhancer; assay type: in vivo; settings: formulated with an established PE
[3] = Study-001 single oral dose plasma pharmacokinetics; assay type: in vivo, human; settings: 200 mg single dose
[4] = Study-001 safety and tolerability; assay type: in vivo, human
Method in brief: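 Single-center, randomized, double-blind, placebo-controlled, single-ascending oral dose study in healthy males aged 18–50. The test compound was given alone, with Labrasol or with sodium caprate. Dosing was fasted except one group after a high-fat breakfast. Escalations were ≥4 days apart, with ≥7-day washout per participant and safety review through ≥24 h. Monitoring covered AEs, physical exam, laboratory safety, 12-lead ECG and vital signs.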

[5] = Study-003 multiple oral dose plasma pharmacokinetics; assay type: in vivo, human; settings: for Accumulation ratio (Day 14/Day 1) AUC0-24 / Accumulation ratio (Day 14/Day 1) C24 / Accumulation ratio (Day 14/Day 1) Cmax: (90% CI); for level at time molar at 24 h: both, plasma, po; for level at time molar at 24 h / AUC(0-t) / Cmax / Tmax / half-life: human; for AUC(0-t) / Cmax / Tmax / half-life: in vivo
[6] = Study-003 safety and tolerability; assay type: in vivo, human
[7] = Passive permeability in MDCKII cells; settings: MDCK, pH 7.4
[8] = 10 mg once daily 30 min post-meal + 360 mg sodium caprate, n=6
[9] = 10 mg once daily fasted + 360 mg sodium caprate, n=8
[10] = 20 mg once daily fasted + 360 mg sodium caprate, n=9

PCSK9 in human plasma, sequence (Q8NBP7 153-692): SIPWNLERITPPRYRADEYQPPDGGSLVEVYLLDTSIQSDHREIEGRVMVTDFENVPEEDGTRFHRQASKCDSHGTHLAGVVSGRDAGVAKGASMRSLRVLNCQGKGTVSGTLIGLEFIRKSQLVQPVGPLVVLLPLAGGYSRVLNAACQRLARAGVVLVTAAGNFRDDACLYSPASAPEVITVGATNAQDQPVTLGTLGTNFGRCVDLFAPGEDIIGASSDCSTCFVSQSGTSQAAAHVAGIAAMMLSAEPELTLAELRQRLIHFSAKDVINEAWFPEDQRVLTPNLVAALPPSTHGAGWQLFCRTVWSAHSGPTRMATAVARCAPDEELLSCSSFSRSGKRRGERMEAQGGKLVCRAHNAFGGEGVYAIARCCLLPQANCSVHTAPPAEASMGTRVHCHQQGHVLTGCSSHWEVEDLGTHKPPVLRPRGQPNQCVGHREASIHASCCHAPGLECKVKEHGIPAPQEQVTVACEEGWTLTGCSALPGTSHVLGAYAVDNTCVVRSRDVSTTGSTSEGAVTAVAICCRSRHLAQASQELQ

For `COc1ccc(C[C@@H]2NC(=O)[C@H]([C@@H](C)O)NC(=O)[C@@H]3[C@@H]4CCN3C(=O)[C@@H]3Cc5cn(c6ccc(F)cc56)CCCCCCN(Cc5ccc(cc5)CCNC(=O)[C@]5(C)CCCN5C2=O)C(=O)CCC(=O)N[C@@H](C)C(=O)N[C@H](CNC(=O)CCCCC[N+](C)(C)C)C(=O)N[C@@H](Cc2cccc(c2)CNC(=O)CO4)C(=O)N3)cc1` [MK-0616], the IC50 (PCSK9 in human plasma) was 2.5 nM, the solubility (Solubility) was 7800 µg/mL and the solubility (Solubility; pH 7) was over 7000 µg/mL. For the same compound, the Genotoxicity / mutagenicity [1] was “not genotoxic or mutagenic”, the Tolerability (rats) was “well tolerated” and the Tolerability (monkeys) was “well tolerated”. The Oral bioavailability [2] was “demonstrated oral bioavailability”, the “Fold lower Cmax in the absence of 1,800 mg Labrasol vs same dose in the PE” value [3] was over 5 fold and the “Deaths or serious AEs” value ([4]; Study-001) was “No deaths or serious AEs”. For the same compound, the “Participants with ≥1 AE” value ([4]; Study-001, n=28 of n=51 administered MK-0616) was 54.9%, the Tolerability ([4]; Study-001, single-dose oral administration) was “generally well tolerated” and the “Accumulation ratio (Day 14/Day 1) AUC0-24” value [5, 8] was 1.90 (1.42, 2.55) h•nmol/L. The “Accumulation ratio (Day 14/Day 1) C24” value [5, 8] was 2.01 (1.51, 2.67) nmol/L, the “Accumulation ratio (Day 14/Day 1) Cmax” value [5, 8] was 1.60 (1.17, 2.21) nmol/L and the “Accumulation ratio (Day 14/Day 1) AUC0-24” value [5, 9] was 1.46 (1.13, 1.88) h•nmol/L. For the same compound, the “Accumulation ratio (Day 14/Day 1) C24” value [5, 9] was 1.32 (1.03, 1.70) nmol/L, the “Accumulation ratio (Day 14/Day 1) Cmax” value [5, 9] was 1.51 (1.15, 1.99) nmol/L and the “Delay of Day 14 Tmax by low-fat breakfast 30 minutes prior to dose” value ([5]; 10 mg vs same dose fasting) was “approximately 6 hours”. The “Accumulation ratio (Day 14/Day 1) AUC0-24” value [5, 10] was 1.97 (1.54, 2.54) h•nmol/L, the “Accumulation ratio (Day 14/Day 1) C24” value [5, 10] was 1.81 (1.42, 2.31) nmol/L and the “Accumulation ratio (Day 14/Day 1) Cmax” value [5, 10] was 2.04 (1.56, 2.68) nmol/L. The Plasma accumulation ([5]; all doses evaluated in Study-003) was “approximately 2 fold”, the level at time molar at 24 h ([5]; 20 mg once daily, C24, Day 14, 20 mg once daily fasted + 360 mg sodium caprate, n=9, footnote: median (min, max)) was 11.1 nM and the level at time molar at 24 h ([5]; 20 mg, C24, Day 1, 20 mg once daily fasted + 360 mg sodium caprate, n=9, geometric mean (95% CI)) was 6.13 nM. It also gave an AUC(0-t) ([5]; AUC0-24, Day 1, 20 mg once daily fasted + 360 mg sodium caprate, statin-treated, n=9, geometric mean (95% CI)) of 0.142 µM·h, an AUC(0-t) ([5]; AUC0-24, Day 14, 20 mg once daily fasted + 360 mg sodium caprate, n=9, geometric mean (95% CI)) of 0.28 µM·h and a Cmax ([5]; Day 1, 20 mg once daily fasted + 360 mg sodium caprate, n=9, geometric mean (95% CI)) of 7.87 nM. For the same compound, the Cmax ([5]; Day 14, 20 mg once daily fasted + 360 mg sodium caprate, n=9, geometric mean (95% CI)) was 16.1 nM, the Tmax ([5]; Day 14, all fasted doses) was under 2 h and the Tmax ([5]; Day 14, 20 mg once daily fasted + 360 mg sodium caprate, n=9, median (min, max)) was 1.8 h. The half-life ([5]; t1/2, Day 14, 20 mg once daily fasted + 360 mg sodium caprate, n=9, geometric mean (% geometric CV)) was 244 h, the half-life ([5]; t1/2, range, Day 14, across dose regimens) was 178 to 244 h and the “Time to steady state” value ([5]; once daily dosing, all dosing regimens) was “by the end of the first week; also recorded: after 1 week”. The “Deaths or serious AEs” value ([6]; Study-003) was “No deaths or serious AEs”, the Tolerability ([6]; Study-003, 14 days of daily oral dosing) was “generally well tolerated” and the “Drug-related AE: dizziness” value ([6]; Study-003, n=1) was 3.2%. The “Drug-related AE: dry mouth” value ([6]; Study-003, n=1) was 3.2%, the “Drug-related AE: dyspepsia” value ([6]; Study-003, n=1) was 3.2% and the “Drug-related AE: flushing” value ([6]; Study-003, n=1) was 3.2%. For the same compound, the “Drug-related AE: hunger” value ([6]; Study-003, n=1) was 3.2%, the “Drug-related AE: insomnia” value ([6]; Study-003, n=1) was 3.2% and the “Drug-related AE: gastroesophageal reflux disease” value ([6]; Study-003, n=2) was 6.5%. The “Participants with 1 or more drug-related AEs” value ([6]; Study-003, n=7 of 31) was 22.6%, the “Participants with 1 or more AEs” value ([6]; Study-003, n=21 of n=31 administered MK-0616) was 67.7% and the Papp [7] was 0.71 ×10⁻⁶ cm/s.
